From ChEMBL document CHEMBL1129975, “Depsides and depsidones as inhibitors of HIV-1 integrase: discovery of novel inhibitors through 3D database searching” (J Med Chem, 1997)

Assays:
[1] = target: T1, Human immunodeficiency virus type 1 integrase (Human immunodeficiency virus 1, UniProt Q7ZJM1); assay: Inhibitory concentration of compound against strand transfer of HIV-1 integrase in experiment 1&2
How it was run: (§1)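 Purified recombinant HIV-1 integrase (200 nM final) preincubated with inhibitor for 30 min at 30 °C. Buffer: 25 mM MOPS pH 7.2, 7.5 mM MnCl2, 50 mM NaCl, 10% DMSO, 10% glycerol, 0.1 mg/mL BSA. Then 20 nM 5′-32P-labelled 21-mer blunt-end U5 LTR duplex was added for 1 h. Products were resolved on a denaturing 20% polyacrylamide/urea gel. IC50 was read from a percent-inhibition versus concentration plot.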

[2] = target: T1, Human immunodeficiency virus type 1 integrase; assay: Inhibitory concentration of compound against 3'-processing of HIV-1 integrase in experiment 1&2; how it was run: as §1
[3] = target: T1, Human immunodeficiency virus type 1 integrase; assay: Inhibitory concentration of compound against strand transfer of HIV-1 integrase in experiment 2
[4] = target: T1, Human immunodeficiency virus type 1 integrase; assay: Inhibitory concentration of compound against 3'-processing of HIV-1 integrase in experiment 2
[5] = target: T1, Human immunodeficiency virus type 1 integrase; assay: Inhibitory concentration of compound against strand transfer of HIV-1 integrase in experiment 1
[6] = target: T1, Human immunodeficiency virus type 1 integrase; assay: Inhibitory concentration of compound against 3'-processing of HIV-1 integrase in experiment 1
[7] = target: T1, Human immunodeficiency virus type 1 integrase; assay: Inhibitory concentration of compound against disintegration (reversal of strand transfer)of HIV-1 integrase
How it was run: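 Disintegration run under the integrase assay conditions (200 nM enzyme preincubated 30 min at 30 °C in MnCl2/MOPS buffer, then 1 h with substrate). Substrate was a Y-shaped branched oligonucleotide mimicking a strand transfer product, 32P-labelled at the 5′ end of its 15-mer. The core-truncated mutant IN50-212 was used as enzyme. The 30-mer product was resolved on a denaturing 20% gel. IC50 was taken from a percent-inhibition plot.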

[8] = target: T2, Human immunodeficiency virus type 2 integrase (Human immunodeficiency virus 2, UniProt P89582); assay: Inhibitory concentration of compound against strand transfer of HIV- integrase
T2 sequence (P89582 whole entry): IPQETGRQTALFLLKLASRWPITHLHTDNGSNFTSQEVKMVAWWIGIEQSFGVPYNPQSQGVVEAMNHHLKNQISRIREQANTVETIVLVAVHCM
How it was run: (§2)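 Integrase (200 nM final) preincubated with inhibitor for 30 min at 30 °C in pH 7.2 MOPS/HEPES buffer with 7.5 mM MnCl2, 10% DMSO, BSA and 2-mercaptoethanol. Then 20 nM 5′-32P-labeled 21-mer U5 LTR duplex was added for 1 h. Quenched with formamide/EDTA dye and run on denaturing 20% PAGE. IC50 read from a plot of % inhibition against drug concentration.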

[9] = target: T2, Human immunodeficiency virus type 2 integrase; assay: Inhibitory concentration of compound against 3' processing of HIV-2 integrase; how it was run: as §2
[10] = target: T2, Human immunodeficiency virus type 2 integrase; assay: Inhibitory concentration of compound against 3'-processing of HIV-2 integrase
[11] = target: T2, Human immunodeficiency virus type 2 integrase
[12] = target: T2, Human immunodeficiency virus type 2 integrase; assay: Inhibitory concentration of compound against strand transfer of HIV-2 integrase; how it was run: as §2

T1 sequence (Q7ZJM1 whole entry): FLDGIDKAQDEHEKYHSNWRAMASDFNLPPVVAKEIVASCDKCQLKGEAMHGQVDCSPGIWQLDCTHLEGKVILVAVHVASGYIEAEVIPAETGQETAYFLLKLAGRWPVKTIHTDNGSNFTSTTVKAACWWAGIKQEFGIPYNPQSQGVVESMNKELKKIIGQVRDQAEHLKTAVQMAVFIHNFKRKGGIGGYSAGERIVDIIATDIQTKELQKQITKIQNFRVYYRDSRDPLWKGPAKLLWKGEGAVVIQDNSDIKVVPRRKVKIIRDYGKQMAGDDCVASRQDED

| SMILES | IC50 [3] [µM] | IC50 [4] [µM] | IC50 [5] [µM] | IC50 [6] [µM] | further results |
| --- | --- | --- | --- | --- | --- |
| Cc1cc(Cc2cc(C)c(O)c(C(=O)O)c2)cc(C(=O)O)c1O | – | – | – | – | IC50 [1]: 68.5 µM; IC50 [2]: 61.8 µM |
| Cc1cc(C(c2cc(C)c(O)c(C(=O)O)c2)c2cc(C)c(O)c(C(=O)O)c2)cc(C(=O)O)c1O | < 23.4 | < 23.4 | 16.7 | 20.4 | – |
| Cc1cc(C(O)(c2cc(C)c(O)c(C(=O)O)c2)c2cc(C)c(O)c(C(=O)O)c2)cc(C(=O)O)c1O | 23 | 32.8 | 21.8 | 35.8 | – |
| CCN(CC)c1ccc(Cc2ccc(N(C)C)c(Cl)c2)cc1 | 38.6 | 78.6 | 45.8 | 61.8 | – |
| CCCCCc1cc2cc(O)cc(Oc3c(O)cc(O)c(C(=O)O)c3CCCCC)c2c(=O)o1 | – | – | 45.7 | 52.2 | IC50 [7]: 35 µM |
| CC(=O)C1=C(NNC(=O)c2ccccn2)[C@@]2(C)C(=CC1=O)Oc1c(C(C)=O)c(O)c(C)c(O)c12 | 55 | 60.8 | 48.5 | 73 | IC50 [7]: 39 µM |
| CCOC(=O)c1cnc(NCCCNc2ncc(C(=O)OCC)c(=O)[nH]2)[nH]c1=O | 7.9 | 11.6 | 16.7 | 12.8 | – |
| O=[N+]([O-])c1cccc(/C=N/CCN2CCN(CC/N=C/c3cccc([N+](=O)[O-])c3O)C2c2cccc([N+](=O)[O-])c2O)c1O | 49.5 | 60.8 | 36.7 | 52.7 | – |
| O=C(Nc1ccc(C(=O)O)c(O)c1)c1ccc(C(=O)Nc2ccc(O)c(C(=O)O)c2)cc1 | 20 | 25.2 | 16.3 | 23.6 | – |
| O=C(NO)c1cc(O)c(O)c(O)c1 | 1.6 | 3.2 | 0.5 | 1.1 | IC50 [8]: 1.6 µM; IC50 [9]: 1.6 µM |
| O=C(NC(Cc1ccc(O)c(O)c1)C(=O)OCc1ccccc1)c1ccc([N+](=O)[O-])cc1 (stereo not given) | 76.6 | 253 | 55.4 | 163 | – |
| Cc1c2cc(O)c(=O)cc-2oc2cc(O)c(O)cc12 | 0.9 | 1.5 | 1.1 | 1.1 | IC50 [10]: 2.3 µM; IC50 [11]: 1.5 µM |
| Nc1cc(C(=O)O)c(-c2cc(O)c(N)cc2C(=O)O)cc1O | – | – | 234 | 212 | – |
| COC(=O)c1c(C)c2c(c(C)c1O)OC(=O)c1c(C)cc(O)c(C=O)c1O2 | – | – | – | – | IC50 [1]: 4.4 µM; IC50 [7]: 26 µM; IC50 [2]: 5.4 µM |
| O=C(/C=C/c1ccc(O)c(O)c1)O[C@H]1[C@H](O)C[C@](O)(C(=O)O)C[C@H]1OC(=O)/C=C/c1ccc(O)c(O)c1 | 0.7 | 0.7 | 0.6 | 1.3 | IC50 [10]: 0.5 µM; IC50 [12]: 0.5 µM |
| COc1cc(C)c2c(c1C)OC(=O)c1c(C)c(Cl)c(O)c(C=O)c1O2 | 2.7 | 2.7 | 1.6 | 2.2 | IC50 [7]: 12.8 µM |
| O=C(O)c1ccccc1C(c1cc(Br)c(O)c(Br)c1)c1ccc(Br)c(O)c1Br (stereo not given) | 27.2 | 25.6 | 38.8 | 43.7 | – |
| Cc1ncc(COP(=O)(O)O)c(C2NC(C(=O)O)CS2)c1O (stereo not given) | 31.7 | 75.1 | 93.4 | 91.7 | – |

| SMILES | IC50 [3] [µM] | IC50 [4] [µM] | IC50 [5] [µM] | IC50 [6] [µM] | further results |
| --- | --- | --- | --- | --- | --- |
| Cc1cc(O)c(C=O)c2c1C(=O)Oc1c(C)c(O)c(C(=O)O)c(C)c1O2 | – | – | – | – | IC50 [1]: 6.5 µM; IC50 [7]: 33.5 µM; IC50 [2]: 4.6 µM |
| O=C(O)c1ccc(C(=O)O)c2c(C(=O)O)ccc(C(=O)O)c12 | 182 | 174 | 176 | 122 | – |
| O=C1OC2C(O)COC2(O)C1(O)Cc1cc(O)c(O)c(Br)c1Br (stereo not given) | 24.3 | 28.7 | 50.2 | 64.7 | – |
| O=C(O)c1cc(/N=N\c2ccccc2C(=O)O)ccc1O | 224 | 211 | 116 | 116 | – |
| O=C(c1ccc(O)cc1O)C1C(c2ccc(O)cc2)OC(c2ccc(O)cc2)C1C(=O)c1ccc(O)cc1O (stereo not given) | 129 | 169 | 143 | 165 | – |
| CCCCCc1cc(O)cc2c1Oc1cc(O)cc(C(=O)CCCC)c1C(=O)O2 | 28.1 | 42.2 | 39.2 | 59.9 | – |
| O=C1C(O)=C(c2ccccc2)C12CSC1(CS2)C(=O)C(O)=C1c1ccccc1 (stereo not given) | 54.8 | 60 | 172 | 132 | – |
| O=C(O)c1cnc2c(ccc3ncc(C(=O)O)c(O)c32)c1O | 6.1 | 6.1 | 9.8 | 7.6 | – |
| O=C(/C=C/c1ccc(O)c(O)c1)O[C@@H]1C[C@](O)(C(=O)O)C[C@@H](O)[C@H]1O (single isomer, unassigned) [CHLOROGENIC ACID] | 31.3 | 58.2 | 45.8 | 87.8 | – |
| CC(=O)C1=C(O)C=C2Oc3c(C(C)=O)c(O)c(C)c(O)c3[C@@]2(C)C1=O [(+)-USNIC ACID] | – | – | – | – | IC50 [1]: 124 µM; IC50 [7]: 133 µM; IC50 [2]: 126 µM |
| COC(=O)c1c(C)cc(OC(=O)c2c(C)cc(O)c(C=O)c2O)c(C)c1O [ATRANORIN] | 44 | 62.4 | 36 | 61 | IC50 [7]: 128 µM |
| C[C@@](O)(/C=C/[C@H]1CC=CC(=O)O1)[C@@H](C[C@@H](O)C=CC=C/C=C/CO)OP(=O)(O)O [FOSTRIECIN] | 52.7 | 118 | 12.8 | 41.3 | – |
| Cc1cc(O)c(C=O)c2c1C(=O)Oc1c(COC(=O)/C=C/C(=O)O)c(O)c(C(=O)O)c(C)c1O2 [FUMARPROTOCETRARIC ACID] | 7.3 | – | – | – | IC50 [1]: 4.6 µM; IC50 [2]: 4.9 µM |
| CCCCCC(=O)Cc1cc(O)cc2c1C(=O)Oc1cc(O)c(C(=O)O)c(CCCCC)c1O2 [PHYSODIC ACID] | – | – | – | – | IC50 [1]: 30.9 µM; IC50 [7]: 32.5 µM; IC50 [2]: 38.5 µM |
| COc1cc(C(=O)O)c2c(c1C)OC(=O)c1c(C)cc(O)c(C=O)c1O2 [PSOROMIC ACID] | 12.3 | 15.1 | 5.3 | 17 | – |
| Cc1cc(O)c(C=O)c2c1C(=O)Oc1c(CO)c(O)c3c(c1O2)C(O)OC3=O (stereo not given) [SLAZINIC ACID] | 6.2 | 16 | 12.6 | 19 | – |
| COc1cc(C)c2c(c1C=O)Oc1c(c(C)c(O)c3c1C(O)OC3=O)OC2=O (stereo not given) [STICTIC ACID] | 1.9 | 2.9 | 2.6 | 4.4 | IC50 [7]: 11.7 µM |
